Results as given in ChEMBL document CHEMBL1144914, “Bisintercalating threading diacridines: relationships between DNA binding, cytotoxicity, and cell cycle arrest” (J Med Chem, 2003).
Numbered stars: 1 amine (or outer) side, 2 acyl side, 3 side chain; on linkers, the order of the positions; unused ones are H or OH. Bridge positions count the residues as written; N and C are the ends. Square brackets hold non-standard residues; d marks the D form. Peptide text beside a SMILES is read from it. I, II: the chains in the order shown. Actinocin(1to9) = Cc1c2oc3c(C)ccc(C(=O)[*:2])c3nc-2c(C(=O)[*:1])c(N)c1=O; NMeV = CN[C@H](C(=O)O)C(C)C; Sar = CNCC(=O)O

Experiments:
CCRF-CEM = assay: Cytotoxicity in human leukemic CCRF-CEM cells.; format: functional, cell-based
How it was run: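 CCRF-CEM cells in RPMI 1640 with 10% FBS, 2 mM glutamine and pen/strep at 37 °C, 5% CO2, seeded at 1 × 10^5 cells/mL. Agent from 1 mM water stock, diluted in PBS over a concentration range, 72 h exposure. Cells counted by Coulter Counter. Duplicate wells, each curve repeated at least three times. IC50 is 50% growth inhibition versus medium control, from a sigmoidal fit.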

Nucleic Acid [1] = assay: Dissociation time constant (Tau 1) for dissociation of compound and calf thymus DNA complex; format: nucleic-acid assay; conditions: Bos taurus
How it was run: (§1)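 Sonicated calf thymus DNA–ligand complex equilibrated 1 h at room temperature in 0.1 SHE buffer (HEPES, EDTA, 0.1 M NaCl, pH 7.0), then rapidly mixed with SDS at 23 °C. Final concentrations 500 μM DNA, 50 μM ligand, 20 mM SDS. Absorbance followed at 423 nm over 420–3600 s and expressed as fraction of reaction. Multiexponential nonlinear least-squares fit; mean of five runs.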

Nucleic Acid [2] = assay: Dissociation time constant (Tau 2) for dissociation of compound and calf thymus DNA complex; format: nucleic-acid assay; conditions: Bos taurus; how it was run: as §1
Nucleic Acid [3] = assay: Dissociation time constant (Tau 3) for dissociation of compound and calf thymus DNA complex; format: nucleic-acid assay; conditions: Bos taurus; how it was run: as §1

Row | Time constant (Nucleic Acid [1]) | Time constant (Nucleic Acid [2]) | Time constant (Nucleic Acid [3]) | SMILES | IC50 (CCRF-CEM)
1 | – | – | – | COc1cc(NS(C)(=O)=O)ccc1Nc1c2ccccc2nc2c(C(N)=O)cccc12 | 120 nM
2 | – | – | – | CC[C@@]1(O)C(=O)OCc2c1cc1n(c2=O)Cc2cc3ccccc3nc2-1 [CAMPTOTHECIN] | 5.3 nM
3 | – | – | – | CS[C@H]1SC[C@H]2C(=O)N(C)[C@@H](C(C)C)C(=O)OC[C@@H](NC(=O)c3cnc4ccccc4n3)C(=O)N[C@@H](C)C(=O)N(C)[C@@H]1C(=O)N(C)[C@@H](C(C)C)C(=O)OC[C@@H](NC(=O)c1cnc3ccccc3n1)C(=O)N[C@@H](C)C(=O)N2C [ECHINOMYCIN] | 0.5 nM
4 | – | – | – | COC1C(O)CC(OC2CC(Oc3cc4cc5c(c(O)c4c(O)c3C)C(=O)[C@@H](OC3CC(OC4CC(OC6CC(C)(O)C(OC(C)=O)C(C)O6)C(O)C(C)O4)C(O)C(C)O3)[C@H]([C@H](OC)C(=O)[C@@H](O)[C@@H](C)O)C5)OC(C)C2OC(C)=O)OC1C (stereo partly drawn) [CHROMOMYCIN] | 3.5 nM
5 | – | – | – | CN(C)CCNC(=O)c1cccc2c(NCCCCNCCCNc3c4ccccc4nc4c(C(=O)NCCN(C)C)cccc34)c3ccccc3nc12 | 250 nM
6 | – | – | – | O=C(NCCN1CCOCC1)c1cccc2c(NCCNCCNCCNc3c4ccccc4nc4c(C(=O)NCCN5CCOCC5)cccc34)c3ccccc3nc12 | 710 nM
7 | 5 s | 17 s | 53 s | CN(C)CCNC(=O)c1cccc2c(NCCCCCCCCNc3c4ccccc4nc4c(C(=O)NCCN(C)C)cccc34)c3ccccc3nc12 | 35 nM
8 | – | – | – | O=C(NCCN1CCOCC1)c1cccc2c(NCCCCCCNc3c4ccccc4nc4c(C(=O)NCCN5CCOCC5)cccc34)c3ccccc3nc12 | 710 nM
9 | – | – | – | COC(=O)[C@@H]1c2cc3c(c(O)c2[C@@H](O[C@@H]2O[C@@H](C)[C@H](OC)[C@@](C)(OC)[C@H]2OC)C[C@]1(C)O)C(=O)c1c(O)cc2c(c1C3=O)O[C@@H]1O[C@@]2(C)[C@H](O)[C@@H](N(C)C)[C@@H]1O [NOGALAMYCIN] | 59 nM
10 | 19 s | 68 s | 790 s | Cc1c2oc3c(C)ccc(C(=O)N[C@@H]4C(=O)N[C@H](C(C)C)C(=O)N5CCC[C@H]5C(=O)N(C)CC(=O)N(C)[C@@H](C(C)C)C(=O)O[C@@H]4C)c3nc-2c(C(=O)N[C@@H]2C(=O)N[C@H](C(C)C)C(=O)N3CCC[C@H]3C(=O)N(C)CC(=O)N(C)[C@@H](C(C)C)C(=O)O[C@@H]2C)c(N)c1=O [DACTINOMYCIN] (I: T[dV]P[Sar][NMeV] / II: T[dV]P[Sar][NMeV]; ester I:1-I:C, II:1-II:C; linker I:N-II:N via Actinocin(1to9)) | 1.6 nM
11 | – | – | – | O=C(NCCN1CCOCC1)c1cccc2c(NCCCCCCCCNc3c4ccccc4nc4c(C(=O)NCCN5CCOCC5)cccc34)c3ccccc3nc12 | 810 nM
12 | – | – | – | O=C(NCCN1CCOCC1)c1cccc2c(NCCN3CCN(CCNc4c5ccccc5nc5c(C(=O)NCCN6CCOCC6)cccc45)CC3)c3ccccc3nc12 | 290 nM
13 | – | – | – | O=C1c2c(O)ccc(O)c2C(=O)c2c(NCCNCCO)ccc(NCCNCCO)c21 [MITOXANTRONE] | 3.6 nM
14 | 6 s | 33 s | 180 s | CN(C)CCNC(=O)c1cccc2c(NCCNCCNCCNc3c4ccccc4nc4c(C(=O)NCCN(C)C)cccc34)c3ccccc3nc12 | 590 nM
15 | – | – | – | CN(C)CCNC(=O)c1cccc2c(NCCCCCCNc3c4ccccc4nc4c(C(=O)NCCN(C)C)cccc34)c3ccccc3nc12 | 87 nM
16 | 5 s | 30 s | 88 s | O=C(NCCN1CCOCC1)c1cccc2c(NCCCNCCCNc3c4ccccc4nc4c(C(=O)NCCN5CCOCC5)cccc34)c3ccccc3nc12 | 47 nM
17 | 7 s | 22 s | 220 s | CN(C)CCNC(=O)c1cccc2c(NCCN3CCN(CCNc4c5ccccc5nc5c(C(=O)NCCN(C)C)cccc45)CC3)c3ccccc3nc12 | 63 nM
18 | – | – | – | COc1cc(NS(C)(=O)=O)ccc1Nc1c2ccccc2nc2ccccc12 [AMSACRINE] | 130 nM
19 | 6 s | 32 s | 130 s | CN(C)CCNC(=O)c1cccc2c(NCCCNCCCNc3c4ccccc4nc4c(C(=O)NCCN(C)C)cccc34)c3ccccc3nc12 | 50 nM
20 | – | – | – | O=C(NCCN1CCOCC1)c1cccc2c(NCCCCNCCCNc3c4ccccc4nc4c(C(=O)NCCN5CCOCC5)cccc34)c3ccccc3nc12 | 75 nM
